Assay results published in publication PMC6409185 (Investigational new drugs, 2018).

Legend:
Format in all cases: biochemical
Settings in all cases: relaxation assay in the presence of 100 μM compound
Calf Topo I (cTopo I) = assay: Relaxation assay for eukaryotic Topo I
Method in brief: (§1)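 Commercial calf or human Topo I, 1 unit (the amount that fully relaxes 0.3 μg supercoiled pBR322), with 0.3 μg supercoiled pBR322 and test compound in 50 mM Tris-HCl pH 7.5, 100 mM NaCl, 10 mM MgCl2, 1 mM DTT, 50 μg/ml BSA. Run 15 min at 37°C, stopped with 25 mM EDTA. Products run on 1.2% agarose in TAE (2 V/cm, 15 h), stained with ethidium bromide, imaged and quantified.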

hTopo I = biological target: T1, hTopo I (Homo sapiens, UniProt P11387); assay: Relaxation assay for eukaryotic Topo I
T1 sequence (P11387 1-765): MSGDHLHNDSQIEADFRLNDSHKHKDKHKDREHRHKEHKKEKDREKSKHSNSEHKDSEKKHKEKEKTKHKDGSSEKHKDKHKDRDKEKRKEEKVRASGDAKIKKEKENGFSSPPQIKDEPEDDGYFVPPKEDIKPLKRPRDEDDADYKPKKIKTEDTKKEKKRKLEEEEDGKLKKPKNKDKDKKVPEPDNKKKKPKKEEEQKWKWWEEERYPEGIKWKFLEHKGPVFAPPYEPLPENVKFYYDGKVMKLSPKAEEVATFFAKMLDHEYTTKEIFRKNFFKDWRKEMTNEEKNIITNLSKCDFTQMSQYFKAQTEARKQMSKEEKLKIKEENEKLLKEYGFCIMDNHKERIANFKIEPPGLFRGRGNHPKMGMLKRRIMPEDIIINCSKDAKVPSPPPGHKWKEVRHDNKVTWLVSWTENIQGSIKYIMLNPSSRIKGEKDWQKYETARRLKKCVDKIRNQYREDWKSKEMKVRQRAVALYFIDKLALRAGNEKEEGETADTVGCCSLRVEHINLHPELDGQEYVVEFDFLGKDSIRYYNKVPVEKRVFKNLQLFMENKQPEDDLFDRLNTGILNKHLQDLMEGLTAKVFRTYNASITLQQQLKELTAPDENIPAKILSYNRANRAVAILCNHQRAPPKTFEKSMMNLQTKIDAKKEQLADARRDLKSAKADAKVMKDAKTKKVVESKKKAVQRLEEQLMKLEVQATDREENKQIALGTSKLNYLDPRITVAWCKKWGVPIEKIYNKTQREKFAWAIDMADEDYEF
Method in brief: as §1

E. coli Topo I = E. coli Topo I (Escherichia coli, UniProt P06612); assay: Relaxation assay with E. coli Topo I
Chain of E. coli Topo I (P06612 whole entry): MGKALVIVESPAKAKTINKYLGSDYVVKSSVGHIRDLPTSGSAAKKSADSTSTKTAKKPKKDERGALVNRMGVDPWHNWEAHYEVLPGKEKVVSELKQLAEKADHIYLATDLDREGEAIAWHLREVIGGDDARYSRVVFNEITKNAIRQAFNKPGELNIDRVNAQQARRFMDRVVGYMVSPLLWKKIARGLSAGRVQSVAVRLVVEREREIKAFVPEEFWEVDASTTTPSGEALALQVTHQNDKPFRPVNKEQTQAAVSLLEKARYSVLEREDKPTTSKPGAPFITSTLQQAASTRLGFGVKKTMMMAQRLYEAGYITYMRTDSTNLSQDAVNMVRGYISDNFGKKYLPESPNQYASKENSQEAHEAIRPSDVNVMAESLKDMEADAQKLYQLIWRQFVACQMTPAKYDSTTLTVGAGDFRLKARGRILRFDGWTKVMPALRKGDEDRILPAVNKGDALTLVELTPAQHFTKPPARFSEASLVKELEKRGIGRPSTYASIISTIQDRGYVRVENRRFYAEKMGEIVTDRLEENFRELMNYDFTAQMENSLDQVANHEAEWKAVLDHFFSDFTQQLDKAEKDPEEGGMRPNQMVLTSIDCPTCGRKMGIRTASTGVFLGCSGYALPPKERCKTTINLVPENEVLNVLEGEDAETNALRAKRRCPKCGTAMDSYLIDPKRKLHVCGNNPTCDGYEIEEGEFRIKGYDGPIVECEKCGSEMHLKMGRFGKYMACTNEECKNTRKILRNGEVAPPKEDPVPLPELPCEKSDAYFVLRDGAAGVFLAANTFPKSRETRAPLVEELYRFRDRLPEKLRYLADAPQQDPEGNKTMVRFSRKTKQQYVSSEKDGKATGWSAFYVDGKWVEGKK

COc1c(N2CC[C@@H](CN)C2)c(F)cc2c(=O)c(C(=O)O)cn(C3CC3)c12 [UING-5-249]
No^2: inhibition of cTopo I (Calf Topo I (cTopo I)) | inhibition of hTopo I (hTopo I) | inhibition of E. coli Topo I (E. coli Topo I)
